Test results as given in ChEMBL document CHEMBL2434935, “Design, syntheses, and characterization of pharmacophore based chemokine receptor CCR5 antagonists as anti prostate cancer agents” (Eur J Med Chem, 2013).
The source made the active and inactive calls. No cut-off for these calls is given here.

Assays:
[1] = target: T1, C-C chemokine receptor type 5 (Homo sapiens, UniProt P51681); assay: Agonist activity at CCR5 (unknown origin) expressed in MOLT4 cells transfected with Gqi5 assessed as induction of calcium ion mobilization after 15 mins by microplate reader method; assay type: functional, cell-based; settings: MOLT-4
How it was run: (§1)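 CCR5-MOLT-4 cells transfected with Gqi5 (Lipofectamine 2000), kept in RPMI 1640/10% FBS with penicillin, streptomycin and 1 mg/mL G418 at 37 °C, 5% CO2. At 48 h post-transfection the cells were resuspended in 50:1 HBSS:HEPES buffer and loaded with Fluo4-AM plus probenecid for 45 min. Ligands were added at varying concentrations for 15 min, then RANTES or buffer was added at 16 s. Fluorescence was read at 494/516 nm for 120 s.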
Target sequence in this assay (P51681 whole entry, looked up): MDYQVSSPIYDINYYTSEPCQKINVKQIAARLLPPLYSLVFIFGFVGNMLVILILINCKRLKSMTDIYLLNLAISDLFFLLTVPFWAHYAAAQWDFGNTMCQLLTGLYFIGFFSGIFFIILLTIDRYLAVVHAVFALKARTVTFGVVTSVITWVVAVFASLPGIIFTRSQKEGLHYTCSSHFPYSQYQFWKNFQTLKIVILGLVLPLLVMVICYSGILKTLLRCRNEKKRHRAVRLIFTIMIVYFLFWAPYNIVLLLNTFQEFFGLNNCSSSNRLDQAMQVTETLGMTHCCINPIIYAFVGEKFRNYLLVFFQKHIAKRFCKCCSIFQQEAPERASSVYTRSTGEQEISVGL

[2] = target: T1, C-C chemokine receptor type 5; assay: Antagonist activity at CCR5 (unknown origin) expressed in MOLT4 cells transfected with Gqi5 assessed as inhibition of RANTES-induced calcium ion mobilization after 15 mins by microplate reader method; assay type: functional, cell-based, MOLT-4; settings: for inhibition: MOLT-4; how it was run: as §1
[3] = (§2) Antiproliferative activity against human M12 cells after 72 hrs by WST-1 assay; assay type: functional; settings: M12, 72 h, read-out: ED50 (the source's name)
How it was run: (§3)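 PC-3 cells kept in serum-free RPMI with L-glutamine, ITS and gentamicin plus 10% FBS. M12 cells got 5% FBS, then after 24 h serum-free medium with 0.01% EGF. Cells plated at 1000/well; after 24 h, drugs added at various concentrations in PBS (controls PBS) for 72 h. Medium then replaced with serum-free medium:WST-1 9:1, absorbance read after 3 h. Non-linear regression fit; mean ± S.E.M., ≥3 experiments in triplicate.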

M12 = assay: as §2; assay type: functional; how it was run: as §3
PC-3 = assay: Antiproliferative activity against human PC3 cells after 72 hrs by WST-1 assay; assay type: functional; settings: for EC50: PC-3, 72 h, read-out: ED50 (the source's name); how it was run: as §3
[4] = Cytotoxicity against mouse NIH/3T3 cells after 48 hrs by neutral red dye uptake assay; assay type: cell-based, NIH3T3; settings: read-out: TC50
How it was run: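 NIH-3T3 mouse embryonic fibroblasts grown in medium with 10% newborn calf serum and 1% penicillin:streptomycin. Compounds at various concentrations in DMEM dilution medium for 48 h. After HBSS wash, neutral red 25 µg/mL in DMEM/5% NBCS for 3 ± 0.1 h. Dye extracted with 50% ethanol/1% acetic acid, shaken 20 min, absorbance 540 nm. TC50 by non-linear regression.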

In the case of `CC(=O)Nc1ccc(CN2CCC(c3ccc(OC(C)C)c(NC(=O)c4cnccn4)c3)CC2)cc1`, the Activity [1] is reported as “inactive”, the IC50 [2] is reported as 88.1 µM and the inhibition [2] is reported as “Dose-dependent effect”.

In the case of `CCOc1ccc(C2CCN(Cc3ccc(N)cc3)CC2)cc1NC(=O)c1cnccn1`, the Activity [1] is reported as “inactive”, the IC50 [2] is reported as 43.5 µM and the inhibition [2] is reported as “Dose-dependent effect”.

In the case of `CCOc1ccc(C2CCN(Cc3ccc(N(CC)CC)cc3)CC2)cc1NC(=O)c1cnccn1`, the EC50 [3] is reported as 18.7 µM, the Activity (M12) is reported as “Dose-dependent effect” and the Activity (PC-3) is reported as “Dose-dependent effect”. For the same compound, the EC50 (PC-3) was 77 µM, the CC50 at 48 h [4] was 46.9 µM and the Activity [1] was “inactive”. For the same compound, the IC50 [2] was 51.8 µM and the inhibition [2] was “Dose-dependent effect”.

With `CCOc1ccc(C2CCN(Cc3ccc(N)cc3)CC2)cc1NC(=O)c1ccccc1` the Activity [1] was “inactive”, the IC50 [2] was 63 µM and the inhibition [2] was “Dose-dependent effect”.

In the case of `COc1ccc(C2CCN(Cc3ccc(NC(C)=O)cc3)CC2)cc1NC(=O)c1ccccc1`, the EC50 [3] is reported as 79.9 µM, the Activity (M12) is reported as “Dose-dependent effect” and the Activity (PC-3) is reported as “Dose-dependent effect”. For the same compound, the EC50 (PC-3) was 60 µM, the CC50 at 48 h [4] was 92.2 µM and the Activity [1] was “inactive”. The IC50 [2] was 70.8 µM and the inhibition [2] was “Dose-dependent effect”.

In the case of `CC(=O)Nc1ccc(CN2CCC(c3ccc(OC(C)C)c(NC(=O)c4ccccc4)c3)CC2)cc1`, the Activity [1] is reported as “inactive”, the IC50 [2] is reported as 92.2 µM and the inhibition [2] is reported as “Dose-dependent effect”.

For `CCN(CC)c1ccc(CN2CCC(c3ccc(OC)c(NC(=O)c4cnccn4)c3)CC2)cc1`, the Activity [1] was “inactive”, the IC50 [2] was 56 µM and the inhibition [2] was “Dose-dependent effect”.

With `COc1ccc(C2CCN(Cc3ccc(NC(C)=O)cc3)CC2)cc1NC(=O)c1cnccn1` the Activity [1] was “inactive”, the IC50 [2] was 59 µM and the inhibition [2] was “Dose-dependent effect”.

In the case of `COc1ccc(C2CCN(Cc3ccc(N)cc3)CC2)cc1NC(=O)c1ccccc1`, the Activity [1] is reported as “inactive”, the IC50 [2] is reported as 77 µM and the inhibition [2] is reported as “Dose-dependent effect”.

With `CC(C)Oc1ccc(C2CCN(Cc3ccc([N+](=O)[O-])cc3)CC2)cc1NC(=O)c1ccccc1` the Activity [1] was “inactive”, the IC50 [2] was 45 µM and the inhibition [2] was “Dose-dependent effect”.

For `COc1ccc(C2CCN(Cc3ccc(N)cc3)CC2)cc1NC(=O)c1cnccn1`, the EC50 [3] was 73.7 µM, the Activity (M12) was “Dose-dependent effect” and the Activity (PC-3) was “Dose-dependent effect”. For the same compound, the EC50 (PC-3) was 72.3 µM, the CC50 at 48 h [4] was > 100 µM and the Activity [1] was “inactive”. The IC50 [2] was 38.8 µM and the inhibition [2] was “Dose-dependent effect”.

In the case of `CCOc1ccc(C2CCN(Cc3ccc(NC(C)=O)cc3)CC2)cc1NC(=O)c1cnccn1`, the EC50 [3] is reported as 58 µM, the Activity (M12) is reported as “Dose-dependent effect” and the Activity (PC-3) is reported as “Dose-dependent effect”. For the same compound, the EC50 (PC-3) was 50 µM, the CC50 at 48 h [4] was > 100 µM and the Activity [1] was “inactive”. For the same compound, the IC50 [2] was 47 µM and the inhibition [2] was “Dose-dependent effect”.

In the case of `CCOc1ccc(C2CCN(Cc3ccc(NC(C)=O)cc3)CC2)cc1NC(=O)c1ccccc1`, the Activity [1] is reported as “inactive”, the IC50 [2] is reported as 115 µM and the inhibition [2] is reported as “Dose-dependent effect”.

With `COc1ccc(C2CCN(Cc3ccc([N+](=O)[O-])cc3)CC2)cc1NC(=O)c1ccccc1` the Activity [1] was “inactive”, the IC50 [2] was 28.7 µM and the inhibition [2] was “Dose-dependent effect”.

In the case of `CC(C)Oc1ccc(C2CCN(Cc3ccc(N)cc3)CC2)cc1NC(=O)c1cnccn1`, the Activity [1] is reported as “inactive”, the IC50 [2] is reported as 77.8 µM and the inhibition [2] is reported as “Dose-dependent effect”.

In the case of `CCOc1ccc(C2CCN(Cc3ccc([N+](=O)[O-])cc3)CC2)cc1NC(=O)c1cnccn1`, the Activity (M12) is reported as “Dose-dependent effect”, the Activity (PC-3) is reported as “Dose-dependent effect” and the EC50 (PC-3) is reported as 109 µM. The CC50 at 48 h [4] was > 100 µM, the Activity [1] was “inactive” and the IC50 [2] was 61 µM. For the same compound, the inhibition [2] was “Dose-dependent effect”.

With `CCN(CC)c1ccc(CN2CCC(c3ccc(OC)c(NC(=O)c4ccccc4)c3)CC2)cc1` the Activity [1] was “inactive”, the IC50 [2] was 90 µM and the inhibition [2] was “Dose-dependent effect”.

For `CCN(CC)c1ccc(CN2CCC(c3ccc(OC(C)C)c(NC(=O)c4ccccc4)c3)CC2)cc1`, the Activity [1] was “inactive”, the IC50 [2] was 138 µM and the inhibition [2] was “Dose-dependent effect”.

For `CCOc1ccc(C2CCN(Cc3ccc([N+](=O)[O-])cc3)CC2)cc1NC(=O)c1ccccc1`, the Activity [1] was “inactive”, the IC50 [2] was 28 µM and the inhibition [2] was “Dose-dependent effect”.

With `CC(C)Oc1ccc(C2CCN(Cc3ccc([N+](=O)[O-])cc3)CC2)cc1NC(=O)c1cnccn1` the Activity [1] was “inactive”, the IC50 [2] was 65.7 µM and the inhibition [2] was “Dose-dependent effect”.

With `CC(C)Oc1ccc(C2CCN(Cc3ccc(N)cc3)CC2)cc1NC(=O)c1ccccc1` the Activity [1] was “inactive”, the IC50 [2] was 66.2 µM and the inhibition [2] was “Dose-dependent effect”.

For `CCOc1ccc(C2CCN(Cc3ccc(N(CC)CC)cc3)CC2)cc1NC(=O)c1ccccc1`, the EC50 [3] was 15.9 µM, the Activity (M12) was “Dose-dependent effect” and the Activity (PC-3) was “Dose-dependent effect”. The EC50 (PC-3) was 86.6 µM, the CC50 at 48 h [4] was 49.5 µM and the Activity [1] was “inactive”. The IC50 [2] was 64 µM and the inhibition [2] was “Dose-dependent effect”.

For `COc1ccc(C2CCN(Cc3ccc([N+](=O)[O-])cc3)CC2)cc1NC(=O)c1cnccn1`, the Activity [1] was “inactive”, the IC50 [2] was 73 µM and the inhibition [2] was “Dose-dependent effect”.

With `CCN(CC)c1ccc(CN2CCC(c3ccc(OC(C)C)c(NC(=O)c4cnccn4)c3)CC2)cc1` the Activity [1] was “inactive”, the IC50 [2] was 61 µM and the inhibition [2] was “Dose-dependent effect”.
